High-throughput results (PubChem)
KCNK9 inh = inhibitors of human KCNK9 two-pore domain potassium channel; Q9NPC2; HEK293 KCNK9, FluxOR thallium flux fluorescence; active compounds read low; B-score at 10 µM; hit rate 1.2% among 310,000; AID 488922;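 active = ratio B-score over 3 SD below the library mean, with starting fluorescence within 5 SD of its mean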;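 note: negative B-score means less thallium flux so channel inhibition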
KCNQ1 act = human KCNQ1 channel potentiation or activation. P51787. CHO-K1 KCNQ1, thallium flux FluxOR fluorescence; active compounds read high. B-score at 10 µM. hit rate 0.35% among 310,000. AID 2648;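 active = fluorescence ratio B-score, a plate-corrected score, at least three library SD, with initial intensity B-score within 5 SD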
Target sequence (P51787 whole entry, looked up): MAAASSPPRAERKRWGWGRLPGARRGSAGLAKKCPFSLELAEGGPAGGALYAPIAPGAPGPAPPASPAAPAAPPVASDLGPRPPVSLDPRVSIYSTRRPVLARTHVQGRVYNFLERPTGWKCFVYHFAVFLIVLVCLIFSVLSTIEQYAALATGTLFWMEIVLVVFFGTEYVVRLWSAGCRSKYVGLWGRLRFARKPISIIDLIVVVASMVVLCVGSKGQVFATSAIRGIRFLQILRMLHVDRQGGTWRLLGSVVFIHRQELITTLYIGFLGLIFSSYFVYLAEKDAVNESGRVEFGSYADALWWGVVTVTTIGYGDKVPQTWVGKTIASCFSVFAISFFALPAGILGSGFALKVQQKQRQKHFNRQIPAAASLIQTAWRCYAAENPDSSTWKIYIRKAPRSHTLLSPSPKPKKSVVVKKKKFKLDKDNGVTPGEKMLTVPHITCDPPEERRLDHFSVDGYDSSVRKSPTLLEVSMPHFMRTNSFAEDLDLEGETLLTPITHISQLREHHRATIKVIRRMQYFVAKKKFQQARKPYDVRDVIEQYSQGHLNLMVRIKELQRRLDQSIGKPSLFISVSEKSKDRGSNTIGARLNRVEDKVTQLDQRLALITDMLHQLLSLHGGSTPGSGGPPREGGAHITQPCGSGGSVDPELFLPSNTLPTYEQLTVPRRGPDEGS
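Material: CHO-K1 cells stably expressing KCNQ1. Medium: assay buffer for compound exposure, DMSO matched across wells. Reagent: K+/Tl+ depolarizing stimulus. Compound dosing: single-concentration screen. Times: 37 °C overnight plating, 90-min dark dye load, 20-min compound pretreatment. Technique: FluxOR Tl+ flux fluorescence.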
hERG rescue = hERG (human) protection from proarrhythmic block; activation (rescue from dofetilide block), less the hit threshold, % at 10 µM; CHO-hERG, FluxOR thallium flux, dofetilide IC70 present; hit rate 0.51% among 310,000;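 active = activation above the mean of controls blocked by dofetilide plus 5 SD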;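 note: thallium influx through hERG after potassium depolarization seen as dye fluorescence rise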
KCNK3 block = human KCNK3 channel inhibition, primary screen; O14649; hit rate 0.84% among 340,000; CHO-KCNK3 thallium flux, FluxOR fluorescence; active compounds read low; B-score at 10 µM;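 active = B-score under library mean minus 4 SD, starting fluorescence ratio at most library mean plus 5 SD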;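 note: more negative B-score means stronger inhibition of thallium flux through KCNK3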
KCNQ1 inh = blocks the human KCNQ1 potassium channel. P51787. CHO-K1 KCNQ1, FluxOR thallium flux fluorescence; active compounds read high. B-score at 10 µM. hit rate 1.3% among 310,000. AID 2642;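 active = compounds whose thallium flux B-score, printed positive for inhibition, exceeds three library SD while starting fluorescence stays within three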;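 note: channel opened by potassium depolarization with thallium stimulus after 20 min compound exposure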
Kir21 inh = blocks the mouse Kir2.1 inward-rectifier potassium channel | hit rate 0.85% among 310,000 | HEK293-Kir2.1, FluxOR thallium flux fluorescence; active compounds read low | B-score at 10 µM | P35561;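 active = fluorescence ratio B-score at or below minus 3 SD of library scores, with starting-brightness B-score within 2 SD, cut at about -4.2 in these data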;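 note: channel flux triggered by added potassium and thallium sulfate stimulus; B-score of peak minus minimum fluorescence over baseline after thallium stimulus; more negative B-score means stronger Kir2.1 block with less thallium influx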
KCNK3 confirm = human KCNK3 channel inhibition, confirmation assay; shares compounds with KCNK3 block; CHO-KCNK3 thallium flux, FluxOR fluorescence; 0% buffer, 100% carvedilol maximal block; ratio percent of control, % at 10 µM; hit rate 99% among 2,400; AID 651638;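 active = ratio percent of control, averaged over triplicates, above buffer control mean plus 5 SD, cut at about 64% in these data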;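 note: ratio is the fluorescence rise from min to max over baseline after thallium stimulus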
KCNK3 noninduced = KCNK3 inhibitor counter-screen hit in non-induced cells; thallium flux ratio (lower = more inhibition) at 10 µM; non-induced KCNK3 parental cells, FluxOR thallium flux; active compounds read low; hit rate 40% among 2,400; shares compounds with KCNK3 block;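 active = thallium flux ratio, averaged over three wells, more than 5 SD below the buffer control mean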;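 note: host cells are CHO cells without KCNK3 induction; ratio is peak minus trough fluorescence over baseline then normalized to buffer controls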
An asterisk follows results filed as active; i = inactive; . = not tested or not shown. Rows were chosen to be rich in hits. Some 3.7% of all compounds tested hit in one or more screens of this group.

SMILES	KCNK9 inh	KCNQ1 act	hERG rescue	KCNK3 block	KCNQ1 inh	Kir21 inh	KCNK3 confirm	KCNK3 noninduced
COc1cc2c(cc1OC)CN(C(=O)c1ccc(-c3ccccc3)cc1)CC2	i	i	-14	i	i	-0.18	.	.
COc1ccc(S(=O)(=O)N2CCN(Cc3ccc4c(c3)OCO4)CC2)cc1	i	i	-6	i	i	0.12	.	.
COc1ccc(-c2nnc(SCc3ccccn3)n2C)cc1	i	i	-9	i	i	0.04	.	.
Fc1ccc(CNC(=S)NCc2cccc(Cl)c2)cc1	i	i	-20	-9.4*	i	-4.4*	113*	i
O=C(CSc1ncnc2c1oc1ccccc12)c1cccs1	i	i	-2	i	i	2	.	.
COCCOCCn1c(/C=C/c2ccccc2)nc2ccccc21	i	i	-10	-9.2*	i	-0.22	93*	i
Cc1cnccc1CN(C)Cc1cn(C)nc1-c1ccc(Oc2ccccc2)cc1	i	i	-21	-10*	i	-2.3	118*	0.15*
CCOc1cc(/C=C2\C(=O)N(Cc3ccco3)C(C)=C2C(=O)OC)ccc1O	i	i	-27	-9.5*	i	-0.16	71*	i
COc1cccc(/C=N/n2c(SC)nnc2-c2ccccc2)c1OC	i	i	-12	i	i	0	.	.
CCCn1c(CNc2ccc(Br)cc2)nc2ccccc21	i	i	-15	-12*	i	0.09	124*	0.14*
C[C@]12c3[nH]c4cc(-c5ccco5)ccc4c3CCN1C(=O)[C@@H](CC(=O)NCCCn1ccnc1)C[C@@H]2C(=O)N1CCOCC1	.	.	.	i	.	.	.	.
COc1ccccc1N1CCN(C(=O)CCSCc2ccccc2F)CC1	i	i	-24	i	i	-0.23	.	.
Cc1cc(C)cc(C(=O)Nc2cccc(NC(=O)c3ccco3)c2)c1	-8*	i	-11	-11*	i	-0.3	101*	i
COc1ccc(S(=O)(=O)N2CCN(C(=O)NCc3ccc(C)cc3)CC2)cc1	i	i	-12	i	i	0.04	.	.
CC1(C)C2CC[C@]3(C)C(CC=C4[C@@H]5C[C@@](C)(CO)[C@@H](O)C[C@]5(C(=O)O)CC[C@]43C)[C@@]2(C)CC[C@@H]1O (stereo partly specified)	i	i	-13	.	i	0.01	.	.
Cc1csc(NC(=O)CSc2nnc3c4ccccc4nc(C(C)(C)C)n23)n1	i	i	-1	i	i	2	.	.
COc1ccc(OCCNc2cc(N3CCOCC3)ccc2[N+](=O)[O-])cc1	i	i	-3	i	i	0.06	.	.
N#Cc1cnc(NCc2ccc(Cl)cc2Cl)nc1	i	i	-11	-12*	i	-1.2	108*	i
CCOc1ccccc1N1CCN(C(=S)NC(=O)C23CC4CC(CC(C4)C2)C3)CC1	i	i	-6	i	i	-0.45	.	.
CCOC(=O)C1CCN(C(=O)CN(C)S(=O)(=O)c2ccc3c(c2)c(=O)n(C)c(=O)n3C)CC1	i	i	-4	i	i	0	.	.
CCOC(=O)c1cc(C)sc1NC(=O)CSC1=NCCS1	i	i	-9	-12*	i	-2	119*	i
OCc1c(OCc2cccc(F)c2)ccc2ccccc12	i	i	-7	-9.5*	i	1.1	97*	i
CCOc1ccccc1/C=N/N1CCN(Cc2ccccc2)CC1	i	i	-6	-11*	i	-0.79	83*	i
COc1ccc(C(=S)N2CCOCC2)cc1OC(=O)c1ccccc1	i	i	-6	i	i	-1.6	.	.
CN(C)CCCNc1c2ccccc2nc2ccccc12	i	i	-7	i	i	-0.46	.	.
SMILES	KCNK9 inh	KCNQ1 act	hERG rescue	KCNK3 block	KCNQ1 inh	Kir21 inh	KCNK3 confirm	KCNK3 noninduced
O=C(Nc1ccccc1N1CCOCC1)c1cc2c(s1)CCCCC2	i	i	-5	-10*	i	0.4	118*	i
COC(=O)c1cc(S(=O)(=O)NC2CCCCC2)cn1C	i	i	2	i	i	1.4	.	.
N#CCC(=O)Nc1ccc(C(=O)OCC(=O)N=c2sccn2Cc2ccccc2Cl)cc1	i	i	-16	-11*	i	2.8	92*	i
Clc1cccc(Cl)c1CN1CCN(c2ncccn2)CC1	i	i	-6	i	i	-0.31	.	.
CCOc1ccccc1NC(=S)NC(=O)CCCOc1ccc(Cl)cc1Cl	i	i	2	-11*	i	-0.62	109*	i
COc1ccc(/C=C/C(=O)c2ccc([N+](=O)[O-])o2)cc1	i	i	-12	-11*	i	0.29	99*	i
Cc1nn2c(NCCCn3ccnc3)cc(C(C)C)nc2c1-c1ccccc1	i	i	-19	-12*	i	-5*	115*	0.14*
O=C(CN1CCN(S(=O)(=O)c2ccccc2F)CC1)Nc1ccccc1C(=O)c1ccccc1	i	i	-14	i	i	0.11	.	.
CCOC(=O)c1c(NC(=O)CSc2nnc(CNc3ccc(Cl)cc3)o2)sc(C)c1C	i	i	-12	-9.6*	i	-0.17	90*	i
Cc1cc(C)cc(NC(=O)NCC2CCN(Cc3cc(C)ccc3C)CC2)c1	i	i	-9	i	i	-0.26	.	.
CSc1cccc(CN2CCC(CO)(Cc3cccc(C(F)(F)F)c3)CC2)c1	i	i	-18	-11*	i	-1.6	116*	0.15*
Cc1cc2oc(=O)cc(CN(C)Cc3ccccc3F)c2cc1Cl	i	i	-7	-12*	i	-4.3*	118*	0.14*
CCCc1ccc(Oc2c(-c3ccc(O)c(C)c3O)n[nH]c2C)cc1	i	i	-17	i	i	-1.5	.	.
COC(=O)Cc1ccc(NC(=S)NCc2ccccc2OC)cc1	i	i	-7	i	i	-0.02	.	.
Cc1cc([N+](=O)[O-])ccc1-c1ccc(/C=N/NC(=O)c2ccc(Br)o2)o1	i	i	-1	-9.4*	i	-1.4	105*	i
COc1ccc(Cl)cc1NC(=O)CN(C)CC(=O)Nc1ccccc1C(F)(F)F	i	i	-21	-9.1*	i	0.2	102*	i
COc1ccc(OC)c(NC(=O)c2sc3ncnc(N4CCN(c5ccccn5)CC4)c3c2C)c1	i	i	-1	-9.1*	i	1.8	104*	i
Cc1ccc(C(=O)N(C)CC(=O)Nc2cccc(F)c2)cc1S(=O)(=O)N1CCCCC1	i	i	-12	i	i	0.99	.	.
